Experimental data from ChEMBL document CHEMBL3232922, “Discovery and SAR of 6-alkyl-2,4-diaminopyrimidines as histamine H₄ receptor antagonists” (J Med Chem, 2014).

Experiments:
[1] = Oral bioavailability in Sprague-Dawley rat at 500 mg/kg; type: ADME, organism-based; conditions: in vivo
[2] = Half life in rat at 10 mg/kg, po; type: ADME, organism-based; parameters: dose 10 mg/kg, route oral; conditions: in vivo
[3] = Tmax in mouse brain at 5 mg/kg, po administered as single dose by LC-MS/MS analysis; type: ADME, organism-based; parameters: dose 5 mg/kg, route oral
Outline: (§1)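 Mice received one oral dose of 5 mg/kg. Brain, liver and kidneys were surgically removed from three mice per time point for up to 96 h after dosing. Tissue drug levels were measured by LC–MS/MS with a lower limit of quantitation of 1 ng/g. Tmax and t1/2 are reported as means.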

[4] = Half life in mouse brain at 5 mg/kg, po administered as single dose by LC-MS/MS analysis; type: ADME, organism-based; parameters: dose 5 mg/kg, route oral; outline: as §1
[5] = Cmax in Sprague-Dawley rat at 10 mg/kg, po; type: ADME, organism-based; parameters: dose 10 mg/kg, route oral; conditions: in vivo
[6] = Fraction unbound in human plasma; type: ADME, cell-free
[7] = molecular target: Voltage-gated inwardly rectifying potassium channel KCNH2 (Homo sapiens, UniProt Q12809); experiment: Inhibition of human ERG channel up to 30 uM by astemizole binding assay
Sequence of Voltage-gated inwardly rectifying potassium channel KCNH2 (Q12809 whole entry): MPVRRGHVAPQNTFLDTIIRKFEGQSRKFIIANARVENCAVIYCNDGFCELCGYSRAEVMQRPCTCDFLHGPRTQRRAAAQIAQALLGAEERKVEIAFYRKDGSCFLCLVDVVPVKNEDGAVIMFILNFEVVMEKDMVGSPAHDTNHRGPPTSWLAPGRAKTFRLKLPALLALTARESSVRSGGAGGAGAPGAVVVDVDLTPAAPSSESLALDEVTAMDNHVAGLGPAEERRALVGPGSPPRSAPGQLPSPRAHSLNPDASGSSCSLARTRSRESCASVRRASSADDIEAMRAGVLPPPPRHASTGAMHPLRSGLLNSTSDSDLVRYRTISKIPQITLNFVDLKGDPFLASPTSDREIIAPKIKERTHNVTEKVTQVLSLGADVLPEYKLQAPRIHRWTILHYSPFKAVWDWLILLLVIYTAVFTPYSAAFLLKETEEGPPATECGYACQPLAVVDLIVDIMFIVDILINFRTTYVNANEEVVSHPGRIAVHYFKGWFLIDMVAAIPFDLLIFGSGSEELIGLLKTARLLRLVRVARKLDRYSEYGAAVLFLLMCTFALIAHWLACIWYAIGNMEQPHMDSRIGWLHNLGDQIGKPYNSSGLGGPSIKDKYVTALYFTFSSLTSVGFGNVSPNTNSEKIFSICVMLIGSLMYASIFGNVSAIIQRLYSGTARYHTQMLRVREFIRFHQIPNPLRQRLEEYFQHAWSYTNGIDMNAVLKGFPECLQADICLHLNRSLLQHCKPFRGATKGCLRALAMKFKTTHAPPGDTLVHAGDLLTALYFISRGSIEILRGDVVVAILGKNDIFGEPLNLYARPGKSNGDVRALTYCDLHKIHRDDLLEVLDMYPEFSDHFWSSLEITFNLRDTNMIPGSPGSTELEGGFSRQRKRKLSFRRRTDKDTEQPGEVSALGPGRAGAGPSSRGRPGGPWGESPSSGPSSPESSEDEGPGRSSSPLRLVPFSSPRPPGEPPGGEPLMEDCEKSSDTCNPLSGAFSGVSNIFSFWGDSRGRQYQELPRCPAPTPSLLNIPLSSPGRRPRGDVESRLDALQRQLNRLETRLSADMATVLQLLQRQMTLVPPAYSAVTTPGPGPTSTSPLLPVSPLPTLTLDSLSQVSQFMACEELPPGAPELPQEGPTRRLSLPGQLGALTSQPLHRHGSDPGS

[8] = Cmax in Sprague-Dawley rat at 50 mg/kg, po; type: ADME, organism-based; parameters: dose 50 mg/kg, route oral; conditions: in vivo
[9] = system: Salmonella typhimurium; experiment: Genotoxicity in Salmonella typhimurium by Ames test; type: toxicity, organism-based; conditions: salmonella enterica subsp. enterica serovar typhimurium
[10] = molecular target: Cytochrome P450 3A4 (Homo sapiens, UniProt P08684); experiment: Inhibition of CYP3A4 (unknown origin) at 50 to 100 uM; type: ADME
Sequence of Cytochrome P450 3A4 (P08684 whole entry): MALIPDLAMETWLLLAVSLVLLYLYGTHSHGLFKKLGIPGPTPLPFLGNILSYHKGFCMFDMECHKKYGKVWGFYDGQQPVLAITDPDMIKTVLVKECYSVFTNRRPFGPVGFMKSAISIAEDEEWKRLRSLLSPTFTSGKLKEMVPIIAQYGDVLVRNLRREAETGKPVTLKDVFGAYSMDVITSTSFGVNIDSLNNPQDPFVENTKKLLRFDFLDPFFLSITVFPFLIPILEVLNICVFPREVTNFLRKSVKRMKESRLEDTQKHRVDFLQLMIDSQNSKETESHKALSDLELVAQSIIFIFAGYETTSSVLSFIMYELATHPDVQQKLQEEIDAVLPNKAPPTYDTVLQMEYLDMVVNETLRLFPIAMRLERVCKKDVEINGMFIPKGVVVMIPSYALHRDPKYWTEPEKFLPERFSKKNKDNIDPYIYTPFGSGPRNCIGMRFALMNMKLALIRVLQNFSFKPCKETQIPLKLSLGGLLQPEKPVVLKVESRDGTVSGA

[11] = Half life in monkey liver microsomes; type: ADME, Macaca mulatta; conditions: rhesus monkey
[12] = Permeability from basolateral to apical side in human Caco cells; type: ADME, cell-based; conditions: Caco-2, read-out: permeability
[13] = molecular target: T1, Histamine H4 receptor (Homo sapiens, UniProt Q9H3N8); experiment: Antagonist activity at human histamine H4 receptor expressed in SK-N-MC cells assessed as reduction of histamine-induced inhibition of cAMP-mediated beta-galactosidase reporter gene activity treated 10 mins prior to histamine challenge by microplate reader analysis; type: functional, cell-based; conditions: read-out: pA2 (converted)
T1 sequence (Q9H3N8 whole entry): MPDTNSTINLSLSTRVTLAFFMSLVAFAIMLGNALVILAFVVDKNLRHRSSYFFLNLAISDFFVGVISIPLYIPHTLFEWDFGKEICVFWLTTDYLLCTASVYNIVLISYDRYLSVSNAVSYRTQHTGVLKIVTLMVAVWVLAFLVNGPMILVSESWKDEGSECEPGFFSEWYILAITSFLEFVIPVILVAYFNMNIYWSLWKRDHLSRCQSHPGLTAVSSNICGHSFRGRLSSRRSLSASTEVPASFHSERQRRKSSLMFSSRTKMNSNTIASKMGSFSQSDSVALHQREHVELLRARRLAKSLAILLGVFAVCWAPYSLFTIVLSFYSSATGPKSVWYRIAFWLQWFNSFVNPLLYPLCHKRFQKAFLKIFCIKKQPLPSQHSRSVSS

[14] = molecular target: Histamine H4 receptor (Rattus norvegicus, UniProt Q91ZY1); experiment: Antagonist activity at rat histamine H4 receptor expressed in SK-N-MC cells assessed as reduction of histamine-induced inhibition of cAMP-mediated beta-galactosidase reporter gene activity treated 10 mins prior to histamine challenge by microplate reader analysis; type: functional, cell-based; conditions: read-out: pA2 (converted)
Sequence of Histamine H4 receptor (Rattus norvegicus, UniProt Q91ZY1) (Q91ZY1 whole entry): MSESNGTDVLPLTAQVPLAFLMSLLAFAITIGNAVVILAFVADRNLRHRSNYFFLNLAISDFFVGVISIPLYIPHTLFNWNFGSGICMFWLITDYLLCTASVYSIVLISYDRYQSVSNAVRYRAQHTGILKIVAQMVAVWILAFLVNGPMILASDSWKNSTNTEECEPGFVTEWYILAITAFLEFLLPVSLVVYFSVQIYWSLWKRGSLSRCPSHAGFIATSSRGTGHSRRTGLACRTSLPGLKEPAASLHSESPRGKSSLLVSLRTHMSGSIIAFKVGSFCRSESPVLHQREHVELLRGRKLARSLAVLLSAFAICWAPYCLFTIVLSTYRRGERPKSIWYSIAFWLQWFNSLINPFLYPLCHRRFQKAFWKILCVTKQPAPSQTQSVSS

[15] = Cmax in rat at 10 mg/kg, po; type: ADME, organism-based; parameters: dose 10 mg/kg, route oral; conditions: in vivo
[16] = Volume of distribution at steady state in beagle dog at 2 mg/kg, iv; type: ADME, organism-based, Canis lupus familiaris; parameters: dose 2 mg/kg, route intravenous; conditions: in vivo, read-out: Vdss
[17] = Cmax in beagle dog at 10 mg/kg, po; type: ADME, organism-based, Canis lupus familiaris; parameters: dose 10 mg/kg, route oral; conditions: in vivo
[18] = Half life in dog liver microsomes; type: ADME, Canis lupus familiaris
[19] = molecular target: T2, Histamine H4 receptor (Mus musculus, UniProt Q91ZY2); experiment: Displacement of [3H]histamine from mouse histamine H4 receptor expressed in SK-N-MC cells after 45 mins by competition binding analysis; type: cell-based
T2 sequence (Q91ZY2 whole entry): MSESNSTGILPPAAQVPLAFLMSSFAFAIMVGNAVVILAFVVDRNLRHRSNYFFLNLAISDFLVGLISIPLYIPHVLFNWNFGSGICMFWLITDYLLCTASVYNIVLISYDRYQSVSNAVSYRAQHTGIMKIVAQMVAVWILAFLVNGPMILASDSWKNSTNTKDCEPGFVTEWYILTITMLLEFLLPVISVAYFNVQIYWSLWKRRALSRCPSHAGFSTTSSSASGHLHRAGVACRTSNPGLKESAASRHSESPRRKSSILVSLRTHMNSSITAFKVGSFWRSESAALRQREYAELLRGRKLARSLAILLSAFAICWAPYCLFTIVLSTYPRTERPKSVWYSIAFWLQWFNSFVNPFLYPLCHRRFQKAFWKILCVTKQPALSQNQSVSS
Outline: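 Transfected cells expressing the H4 receptor, competition against [3H]histamine. Ki is the geometric mean of at least three independent determinations (each in triplicate), calculated by the Cheng–Prusoff equation.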

[20] = molecular target: T1, Histamine H4 receptor; experiment: Displacement of [3H]histamine from human recombinant histamine H4 receptor expressed in SK-N-MC cells after 45 mins by competition binding analysis; type: cell-based
[21] = Initial plasma concentration in Sprague-Dawley rat at 2 mg/kg, iv; type: ADME, organism-based; parameters: dose 2 mg/kg, route intravenous
[22] = Half life in Sprague-Dawley rat at 50 mg/kg, po; type: ADME, organism-based; parameters: dose 50 mg/kg, route oral; conditions: in vivo
[23] = molecular target: T3, Histamine H4 receptor (Cavia porcellus, UniProt Q91ZY3); experiment: Binding affinity to guinea pig histamine H4 receptor
T3 sequence (Q91ZY3 whole entry): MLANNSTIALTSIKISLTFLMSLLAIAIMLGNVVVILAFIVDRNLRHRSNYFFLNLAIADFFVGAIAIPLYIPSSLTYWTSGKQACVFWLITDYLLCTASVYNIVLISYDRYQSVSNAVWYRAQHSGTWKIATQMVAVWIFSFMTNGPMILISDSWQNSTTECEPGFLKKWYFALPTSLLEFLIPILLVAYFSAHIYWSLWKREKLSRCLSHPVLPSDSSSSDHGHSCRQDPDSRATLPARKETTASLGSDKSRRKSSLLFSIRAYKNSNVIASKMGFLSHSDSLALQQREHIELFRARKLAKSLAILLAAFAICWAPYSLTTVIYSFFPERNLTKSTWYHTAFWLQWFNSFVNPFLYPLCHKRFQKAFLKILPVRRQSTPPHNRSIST

[24] = AUC in Sprague-Dawley rat at 50 mg/kg, po; type: ADME, organism-based; parameters: dose 50 mg/kg, route oral; conditions: plasma
[25] = AUC in rat at 2 mg/kg, iv; type: ADME, organism-based; parameters: dose 2 mg/kg, route intravenous; conditions: plasma
[26] = AUC in Sprague-Dawley rat at 2 mg/kg, iv; type: ADME, organism-based; parameters: dose 2 mg/kg, route intravenous; conditions: plasma
[27] = Oral bioavailability in Sprague-Dawley rat at 200 mg/kg; type: ADME, organism-based; conditions: in vivo
[28] = Ratio of drug level in kidney to plasma in mouse at 5 mg/kg, po administered as single dose […] by LC-MS/MS analysis; type: ADME, organism-based; parameters: dose 5 mg/kg, route oral
[29] = Tmax in mouse liver at 5 mg/kg, po administered as single dose by LC-MS/MS analysis; type: ADME, organism-based; parameters: dose 5 mg/kg, route oral; outline: as §1
[30] = Tmax in Sprague-Dawley rat at 50 mg/kg, po; type: ADME, organism-based; parameters: dose 50 mg/kg, route oral; conditions: in vivo
[31] = system: Mus musculus; experiment: Antiinflammatory activity against po dosed collagen-induced arthritis mouse model assessed as inhibition of clinical score; type: functional, organism-based
Outline: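 Mouse collagen-induced arthritis model. Compound was given orally in 20% hydroxypropyl-β-cyclodextran, with eight mice per group.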

[32] = Tmax in mouse kidney at 5 mg/kg, po administered as single dose by LC-MS/MS analysis; type: ADME, organism-based; parameters: dose 5 mg/kg, route oral; outline: as §1
[33] = Half life in Sprague-Dawley rat at 10 mg/kg, po; type: ADME, organism-based; parameters: dose 10 mg/kg, route oral; conditions: in vivo
[34] = Antagonist activity at monkey histamine H4 receptor; parameters: species or system Macaca mulatta
[35] = Half life in Balb/c mouse at 5 mg/kg, po; type: ADME, organism-based; parameters: dose 5 mg/kg, route oral; conditions: in vivo
[36] = Oral bioavailability in Sprague-Dawley rat at 10 mg/kg; type: ADME, organism-based; conditions: in vivo
[37] = Volume of distribution at steady state in rat at 2 mg/kg, iv; type: ADME, organism-based; parameters: dose 2 mg/kg, route intravenous; conditions: in vivo, read-out: Vdss
[38] = Half life in rat microsomes; type: ADME, Microsome
[39] = Tmax in Balb/c mouse at 20 mg/kg, po; type: ADME, organism-based; parameters: dose 20 mg/kg, route oral; conditions: in vivo
[40] = Cmax in Balb/c mouse at 5 mg/kg, po; type: ADME, organism-based; parameters: dose 5 mg/kg, route oral; conditions: in vivo
[41] = Half life in Sprague-Dawley rat at 500 mg/kg, po; type: ADME, organism-based; parameters: dose 500 mg/kg, route oral; conditions: in vivo

What does the source list for `CC(C)c1cc(N2CC[C@@H](N)C2)nc(N)n1` [JNJ-39758979]?
bioavailability [1]: 53%; half-life [2]: 7.5 h; Tmax [3]: 6 h; half-life [4]: 42.5 h; Cmax [5]: 260 nM; fraction unbound [6]: 0.81; inhibition (INH) [7]: Not Active; Cmax [8]: 1250 nM; Activity [9]: Non-toxic; inhibition (INH) [10]: Not Active; half-life [11]: > 2 h; Papp B→A [12]: 22 ×10⁻⁶ cm/s; Kb [13]: 12.6 nM; Kb [14]: 63.1 nM; Cmax [15]: 300 nM; Vd [16]: 19.9 L/kg; Cmax [17]: 3900 nM; half-life [18]: > 2 h; Ki [19]: 5.3 nM; Ki [20]: 12.5 nM; C0 [21]: 1100 nM; half-life [22]: 5.45 h; Ki [23]: 306 nM; AUC [24]: 13.4 µM·h; AUC [25]: 1.4 µM·h; AUC [26]: 1.4 µM·h; bioavailability [27]: 51%; Kp [28]: 23.2; Tmax [29]: 2 h; Tmax [30]: 2 h; inhibition [31]: Dose-dependent effect; Tmax [32]: 2 h; half-life [33]: 5.7 h; pA2 [34]: 7.5; half-life [35]: 6.8 h; bioavailability [36]: 35%; Vd [37]: 19.9 L/kg; half-life [38]: 1.02 h; Tmax [39]: 0.5 h; Cmax [40]: 790 nM; half-life [41]: 12 h
